Reference: ChEMBL document CHEMBL3271955, “Design, synthesis, and correlation analysis of 7-substituted 4-hydroxyquinoline-3-carboxylic acids as inhibitors of cellular respiration” (J Med Chem, 1977)

Legend:
Ehrlich = assay: Inhibition of respiration in mouse Ehrlich ascites cells after 30 mins incubation at 37 degC by whole cell model; format: functional, cell-based; conditions: 0.5 h, read-out: I50
Summary of the method: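 Ehrlich ascites cells passaged weekly in Swiss white mice; fluid from 7-10 day tumors, saline-washed, held on ice at ~0.30 g/mL. Cells incubated in glucose-free phosphate Ringer with DMSO vehicle or DMSO plus inhibitor, 30 min at 37 °C. O2 uptake read by oxygen electrode. At least four concentrations in triplicate; I50 by least squares of % inhibition vs concentration.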

[1] = biological target: T1, Malate dehydrogenase, mitochondrial (Homo sapiens, UniProt P40926); assay: Inhibition of malate dehydrogenase (unknown origin) by spectrophotometry; conditions: read-out: I50
T1 sequence (P40926 whole entry): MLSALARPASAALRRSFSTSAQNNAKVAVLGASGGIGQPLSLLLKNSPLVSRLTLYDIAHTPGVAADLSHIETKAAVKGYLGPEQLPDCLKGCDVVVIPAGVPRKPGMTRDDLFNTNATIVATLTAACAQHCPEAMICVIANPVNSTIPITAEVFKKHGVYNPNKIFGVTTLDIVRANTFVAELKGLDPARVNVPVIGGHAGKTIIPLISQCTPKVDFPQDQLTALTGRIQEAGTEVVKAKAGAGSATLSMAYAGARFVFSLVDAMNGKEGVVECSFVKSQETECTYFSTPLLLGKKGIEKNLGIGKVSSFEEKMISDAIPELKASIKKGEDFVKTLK
Summary of the method: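 Malate dehydrogenase of unstated source diluted in pH 7.4 Tris to give 0.01-0.02 OD/min at 340 nm. Cuvette holds L-malate (2 mM stock), NAD+ (0.80 mM stock) and 0.05 M Tris pH 8.4, with inhibitor in Me2SO, at 25 °C. Reaction started with enzyme; NADH formation read at 340 nm. Four inhibitor levels in triplicate; I50 from least-squares dose-response line.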

[2] = Lipophilicity, log P of the compound; format: physicochemical; conditions: octanol/water

| IC50 (Ehrlich) [µM] | IC50 [1] [µM] | logP [2] | Compound |
| --- | --- | --- | --- |
| 1300 | 2140 |  | O=C(O)c1cnc2cc(S(=O)(=O)O)ccc2c1O |
| 910 | 490 |  | O=C(O)c1cnc2cc(O)ccc2c1O |
| 470 | 480 |  | CN(C)c1ccc2c(O)c(C(=O)O)cnc2c1 |
| 5770 | 1070 |  | O=C(O)c1ccc2c(O)c(C(=O)O)cnc2c1 |
| 580 | 1890 |  | O=C(O)c1cnc2cc([N+](=O)[O-])ccc2c1O |
| 3400 | 950 |  | NS(=O)(=O)c1ccc2c(O)c(C(=O)O)cnc2c1 |
| 790 | 910 |  | CC(=O)c1ccc2c(O)c(C(=O)O)cnc2c1 |
| 15 | 5 |  | O=C(O)c1cnc2cc(OCc3ccc(Cl)c(Cl)c3)ccc2c1O |
| 38 | 32 |  | O=C(O)c1cnc2cc(OCc3ccccc3)ccc2c1O |
| 1060 |  | 0.23 | O=C(O)c1cnc2ccccc2c1O |
| 5820 | 740 |  | NC(=O)c1ccc2c(O)c(C(=O)O)cnc2c1 |
| 1790 | 660 |  | CS(=O)(=O)c1ccc2c(O)c(C(=O)O)cnc2c1 |
| 140 | 3620 |  | O=C(O)c1cnc2cc(Cl)ccc2c1O |
| 500 | 10600 |  | O=C(O)c1cnc2cc(F)ccc2c1O |
| 520 |  |  | COc1ccc2c(O)c(C(=O)O)cnc2c1 |
